Experimental data pooled from the literature.
Protocols differ between the studies behind these lines.
Target: Receptor-interacting serine/threonine-protein kinase 2 (RIPK2, Homo sapiens, UniProt O43353)

Compound	assay	setting	measurement	result
C[C@@H]1CCN(C(=O)CC#N)C[C@@H]1N(C)c1ncnc2[nH]ccc12	cell-free assay, inhibitor	0.5 µM	remaining signal	113%
CCN(CC)CCNC(=O)c1c(C)[nH]c(/C=C2\C(=O)Nc3ccc(F)cc32)c1C	enzyme activity, inhibitor	10 µM	inhibition	24%
CNCc1ccc(-c2cc(-c3nc(-c4ccc(S(=O)(=O)C(C)C)cc4)cnc3N)on2)cc1	enzyme activity, inhibitor	2 µM	inhibition	26%
Cn1cnc(Br)c1C1=CN(c2ncnc3[nH]cnc23)CCS1	enzyme activity, inhibitor, radiometric	2 µM	inhibition	34%
F[C@@H]1CCN(c2nccc(-c3cnn4ncccc34)n2)C1	binding	1 µM	remaining binding	100%
CCCOc1ccc([C@H]2[C@H](C(=O)O)[C@@H](c3ccc4c(c3)OCO4)CN2CC(=O)Nc2c(CC)cccc2CC)cc1	cell-free assay, competition with immobilised ligand	1 µM	remaining binding	100%
CCCOc1ccc(OC)c(F)c1C(=O)c1ccc(C(=O)N[C@@H]2CNC[C@H]2NC(=O)c2ccc3[nH]ncc3c2)cc1	enzyme activity, inhibitor	10 µM	remaining activity	91%
COc1cc(Cl)c(C(=O)N[C@@H](CN[C@H]2CC[C@@H](N)CC2)Cc2ccc(C#N)cc2)cc1-c1ccc(CN[C@H](C)c2ccc(C)cc2)o1	enzyme activity, inhibitor	1 µM	remaining activity	100%
C[C@@H]1CN(c2cc(-c3n[nH]c4ccc(OC5(C)CC5)cc34)ncn2)C[C@H](C)O1	cell-free assay, competition with immobilised ligand	0.1 µM	remaining binding	100%
Cn1c(=O)n(-c2ccc(C(C)(C)C#N)cc2)c2c3cc(-c4cnc5ccccc5c4)ccc3ncc21	enzyme activity, inhibitor	10 µM	remaining activity	28%
COc1ccc2c(c1)O[C@H](c1ccc(OC)c(OC)c1)C[C@@H]2NC(=O)C1(c2ccc3c(c2)OC(F)(F)O3)CC1	cell-free assay, competition with immobilised ligand	1 µM	remaining binding	100%
FC(F)(F)Oc1cccc(-c2cnc3ccc(-c4ccncc4)nn23)c1	enzyme activity, inhibitor, radiometric	5 µM	activity vs control	22%
O=C(Nc1cnn(-c2csc(C(=O)NC3COC3)c2)c1)Nc1ccccc1Cl	enzyme activity, inhibitor	5 µM	remaining activity	120%
O=C(O)[C@H]1[C@H](Cn2nnc3ccccc3c2=O)CC[C@@H]1C(=O)c1ccc(OCCC2CCOCC2)cc1	cell-free assay, competition with immobilised ligand	1 µM	remaining binding	100%
N#CCCc1ccc2c(c1)-c1[nH]c3ccc([N+](=O)[O-])cc3c1CC(=O)N2	cell-free assay	0.5 µM	remaining signal	21.5%
NS(=O)(=O)c1cc(NC(=O)C2(c3ccccc3Cl)CC2)ccc1Oc1cccc(Cl)c1	cell-free assay, competition with immobilised ligand	1 µM	remaining binding	93%
Oc1cccc(-c2nc(N3CCOCC3)c3oc4ncccc4c3n2)c1	enzyme activity, inhibitor	10 µM	remaining activity	72%
Oc1ccc(-c2nc(-c3ccncc3)c(-c3ccc(F)cc3)[nH]2)cc1	cell-free assay	0.5 µM	remaining signal	46.8%
COc1cc(-c2cn(C3CCc4ccccc4N(CC(F)(F)F)C3=O)nn2)ccc1-n1ccc(C)n1 (stereo not shown)	cell-free assay, competition with immobilised ligand	1 µM	remaining binding	93%
Cc1ccc(NC(=O)c2ccc(C)c(C(F)(F)F)c2)cc1C#Cc1nn(C2CCC(O)CC2)c2ncnc(N)c12 (stereo not shown)	cell-free assay	10 µM	remaining signal	21%
CCCS(=O)(=O)Nc1ccc(F)c(C(=O)c2c[nH]c3ncc(-c4ccc(Cl)cc4)cc23)c1F	enzyme activity, inhibitor	1 µM	inhibition	< 10%
CNC(=O)c1cc(Oc2ccc(NC(=O)Nc3ccc(Cl)c(C(F)(F)F)c3)cc2)ccn1	cell-free assay	0.5 µM	remaining signal	86.2%
Cc1nccc(COC(=O)N2C[C@@H]3[C@@H](CNC(=O)c4ccc5[nH]nnc5c4)[C@@H]3C2)n1	cell-free assay, competition with immobilised ligand	1 µM	remaining binding	100%
COc1cc(Nc2cnc(C#N)c(O[C@H](C)CN(C)C)n2)ncc1-c1cnn(C)c1	enzyme activity, inhibitor, radiometric	1 µM	remaining activity	97%
CCS(=O)(=O)c1cc2cc(C[C@](O)(CC(C)(C)c3ccc(F)cc3C(N)=O)C(F)(F)F)[nH]c2cn1	cell-free assay, competition with immobilised ligand	1 µM	remaining binding	67%
CC(C)(C)c1nc(-c2cccc(NS(=O)(=O)c3c(F)cccc3F)c2F)c(-c2ccnc(N)n2)s1	enzyme activity, inhibitor, radiometric	1 µM	remaining activity	5%
Cc1ccc(C(=O)Nc2ccc(CN3CCN(C)CC3)c(C(F)(F)F)c2)cc1C#Cc1cnc2cccnn12	enzyme activity, inhibitor	23.5 nM	remaining activity	43%
Nc1ncnc2occ(-c3ccc(NC(=O)Nc4cc(C(F)(F)F)ccc4F)cc3)c12	cell-free assay, inhibitor	20 µM	remaining signal	4.2%
